Tests used:
[1] = biological target: Apoptosis regulator Bcl-2 (Homo sapiens, UniProt P10415); experiment: Displacement of Flu-Bak peptide from recombinant antiapoptotic Bcl2 protein by fluorescence polarization assay
Summary of the method: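 Recombinant Ni-NTA-purified proteins from E. coli ER2566 (Bcl-2 lacking transmembrane domain). This is added to compound from 3-fold DMSO stocks (0.014–10 mM), incubated 1 h at 23 °C, and polarization read. Peptide-only background is subtracted. Ki is from the Wang equation; triplicates, run twice.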

[2] = Displacement of Flu-Bak peptide from recombinant antiapoptotic Bcl-XL protein by fluorescence polarization assay; set-up: species or system Homo sapiens
Summary of the method: (§1)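 Recombinant Ni-NTA-purified proteins from E. coli ER2566 (Bcl-2 lacking transmembrane domain). Oregon Green-labelled Bak BH3 peptide (50 nM in premix) is preincubated 1 h at 23 °C with protein for 60% complex (Bcl-2 1000 nM, Bcl-XL 880 nM, Bcl-w 1200 nM) in PBS pH 7.0 with 1 mM DTT. This is added to compound from 3-fold DMSO stocks (0.014–10 mM), incubated 1 h at 23 °C, and polarization read. Peptide-only background is subtracted. Ki is from the Wang equation; triplicates, run twice.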

Bcl-2-like protein 2 = biological target: T1, Bcl-2-like protein 2 (Homo sapiens, UniProt Q92843); experiment: Displacement of Flu-Bak peptide from recombinant antiapoptotic Bcl-w protein by fluorescence polarization assay; summary of the method: as §1
T1 sequence (Q92843 whole entry): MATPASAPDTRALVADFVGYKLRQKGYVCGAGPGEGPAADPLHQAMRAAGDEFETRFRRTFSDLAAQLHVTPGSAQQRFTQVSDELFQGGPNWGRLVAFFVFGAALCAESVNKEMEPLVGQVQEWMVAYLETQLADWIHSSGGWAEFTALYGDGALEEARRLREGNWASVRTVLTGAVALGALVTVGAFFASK

Homo sapiens [3] = organism: Homo sapiens; experiment: Selectivity for recombinant Bcl2 protein over recombinant Bcl-w protein
Homo sapiens [4] = organism: Homo sapiens; experiment: Selectivity for recombinant Bcl-w protein over recombinant Bcl-XL protein
Homo sapiens [5] = organism: Homo sapiens; experiment: Selectivity for recombinant Bcl-XL protein over recombinant Bcl-2 protein
Homo sapiens [6] = organism: Homo sapiens; experiment: Selectivity for recombinant Bcl2 protein over recombinant Bcl-XL protein

Apoptosis regulator Bcl-2, sequence (P10415 whole entry, the tested form may be a part): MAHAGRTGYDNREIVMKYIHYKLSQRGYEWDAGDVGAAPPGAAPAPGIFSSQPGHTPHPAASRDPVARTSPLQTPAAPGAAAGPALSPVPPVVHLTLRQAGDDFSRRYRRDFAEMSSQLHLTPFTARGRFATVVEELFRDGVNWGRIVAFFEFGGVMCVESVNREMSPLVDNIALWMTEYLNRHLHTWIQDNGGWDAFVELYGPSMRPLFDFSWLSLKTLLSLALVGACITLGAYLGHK

Work on C[C@@H](C(=O)N1CCOCC1)N1C(=O)/C(=C/c2ccc(Br)cc2)SC1=S yielded a Ki [1] of 70 µM, a Ki [2] of 228 µM and a Ki (Bcl-2-like protein 2) of 146 µM. It also gave a Ratio Ki (Homo sapiens [3]) of 2.01.
With C=CCOC(=O)[C@H](Cc1ccccc1)N1C(=O)/C(=C/c2ccc(Br)cc2)SC1=S the Ki [1] was > 1000 µM, the Ki [2] was 244 µM and the Ki (Bcl-2-like protein 2) was 56.8 µM. The Ratio Ki (Homo sapiens [4]) was 4.29.
With CC(C)C[C@@H](C(=O)O)N1C(=O)/C(=C/c2ccc(Br)cc2)SC1=S the Ki [1] was 7.43 µM, the Ki [2] was 2.99 µM and the Ki (Bcl-2-like protein 2) was 31.2 µM. For the same compound, the Ratio Ki (Homo sapiens [5]) was 2.48.
Work on CC(C)C[C@@H](C(=O)O)N1C(=O)/C(=C(\c2ccccc2)c2ccc(-c3ccccc3)cc2)SC1=S yielded a Ki [1] of 1.95 µM, a Ki [2] of 8.7 µM and a Ki (Bcl-2-like protein 2) of 6.98 µM. It also gave a Ratio Ki (Homo sapiens [3]) of 3.58.
Work on CCC/C(=C1/SC(=S)N([C@@H](CC(C)C)C(=O)O)C1=O)c1ccccc1 yielded a Ki [1] of 13.5 µM, a Ki [2] of 41.3 µM and a Ki (Bcl-2-like protein 2) of 24.1 µM. The Ratio Ki (Homo sapiens [3]) was 1.79.
In the case of C[C@@H](C(=O)O)N1C(=O)/C(=C/c2ccc(Br)cc2)SC1=S, the Ki [1] is reported as 115 µM, the Ki [2] is reported as 374 µM and the Ki (Bcl-2-like protein 2) is reported as 243 µM. It also gave a Ratio Ki (Homo sapiens [3]) of 2.11.
With C=CCOC(=O)[C@H](C)N1C(=O)/C(=C/c2ccc(Br)cc2)SC1=S the Ki [1] was 192 µM, the Ki [2] was 268 µM and the Ki (Bcl-2-like protein 2) was > 1000 µM. It also gave a Ratio Ki (Homo sapiens [6]) of 1.4.
In the case of O=C(O)CC[C@@H](C(=O)O)N1C(=O)/C(=C/c2ccc(Br)cc2)SC1=S, the Ki [1] is reported as 320 µM, the Ki [2] is reported as 848 µM and the Ki (Bcl-2-like protein 2) is reported as 610 µM. For the same compound, the Ratio Ki (Homo sapiens [3]) was 1.91.
Work on C=CCOC(=O)[C@H](Cc1ccccc1)N1C(=O)C(=C(c2ccccc2)c2ccccc2)SC1=S yielded a Ki [1] of 260 µM, a Ki [2] of 176 µM and a Ki (Bcl-2-like protein 2) of 116 µM. The Ratio Ki (Homo sapiens [4]) was 1.52.
In the case of COc1ccc2c(c[n+](C)c3c4cc5c(cc4ccc23)OCO5)c1OC [CHELERYTHRINE CHLORIDE], the Ki [1] is reported as 171 µM, the Ki [2] is reported as 96 µM and the Ki (Bcl-2-like protein 2) is reported as 106 µM.
C/C(=C1/SC(=S)N([C@@H](CC(C)C)C(=O)O)C1=O)c1ccccc1 showed a Ki [1] of 21.2 µM, a Ki [2] of 128 µM and a Ki (Bcl-2-like protein 2) of 58.3 µM. For the same compound, the Ratio Ki (Homo sapiens [3]) was 2.74.
In the case of CCC/C(=C1/SC(=S)N([C@@H](Cc2ccccc2)C(=O)O)C1=O)c1ccccc1, the Ki [1] is reported as 12 µM, the Ki [2] is reported as 27.9 µM and the Ki (Bcl-2-like protein 2) is reported as 41.1 µM. It also gave a Ratio Ki (Homo sapiens [6]) of 2.33.
CSCC[C@@H](C(=O)O)N1C(=O)/C(=C/c2ccc(Br)cc2)SC1=S showed a Ki [1] of 69.6 µM, a Ki [2] of 134 µM and a Ki (Bcl-2-like protein 2) of 88 µM. For the same compound, the Ratio Ki (Homo sapiens [3]) was 1.26.
Work on O=C(O)[C@H](Cc1ccccc1)N1C(=O)/C(=C/c2ccc(Br)cc2)SC1=S yielded a Ki [1] of 14.2 µM, a Ki [2] of 5.35 µM and a Ki (Bcl-2-like protein 2) of 21.5 µM. For the same compound, the Ratio Ki (Homo sapiens [5]) was 2.65.
In the case of CC(C)C[C@@H](C(=O)O)N1C(=O)C(=C(c2ccccc2)c2ccccc2)SC1=S, the Ki [1] is reported as 57.8 µM, the Ki [2] is reported as 68.8 µM and the Ki (Bcl-2-like protein 2) is reported as 61.9 µM. The Ratio Ki (Homo sapiens [3]) was 1.07.
Work on CC(C)C(C(=O)O)N1C(=O)/C(=C\c2ccc(Br)cc2)SC1=S (stereo unspecified) yielded a Ki [1] of 43.4 µM, a Ki [2] of 133 µM and a Ki (Bcl-2-like protein 2) of 124 µM. For the same compound, the Ratio Ki (Homo sapiens [3]) was 2.85.
CCCC[C@H]1C(=O)O[C@H](C)[C@H](NC(=O)c2cccc(NC=O)c2O)C(=O)O[C@@H](C)[C@@H]1OC(=O)CC(C)C [ANTIMYCIN A3] showed a Ki [1] of 124 µM and a Ki (Bcl-2-like protein 2) of 127 µM.
Work on Cc1cc2c(C(C)C)c(O)c(O)c(C=O)c2c(O)c1-c1c(C)cc2c(C(C)C)c(O)c(O)c(C=O)c2c1O [GOSSYPOL] yielded a Ki [2] of 24.7 µM and a Ki (Bcl-2-like protein 2) of 17.7 µM.
O=C(O)[C@H](Cc1c[nH]c2ccccc12)N1C(=O)/C(=C/c2ccc(Br)cc2)SC1=S gave a Ki [1] of 2.85 µM, a Ki [2] of 32.8 µM and a Ki (Bcl-2-like protein 2) of 54.2 µM. It also gave a Ratio Ki (Homo sapiens [6]) of 11.5.
